ALR inh: inhibitors of human ALR sulfhydryl oxidase, primary screen, biochemical, H2O2 detection, HRP-luminol luminescence, single point; FAD-linked sulfhydryl oxidase ALR (Homo sapiens), P55789; AID 485317, 2010; inhibition, % (test concentration not listed); 290,000 tested, 3.8% active; purified ALR, DTT oxidation;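 active = mean replicate inhibition above about 79%, with every replicate also reaching it, limit read from the data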
Target sequence (P55789 whole entry, looked up): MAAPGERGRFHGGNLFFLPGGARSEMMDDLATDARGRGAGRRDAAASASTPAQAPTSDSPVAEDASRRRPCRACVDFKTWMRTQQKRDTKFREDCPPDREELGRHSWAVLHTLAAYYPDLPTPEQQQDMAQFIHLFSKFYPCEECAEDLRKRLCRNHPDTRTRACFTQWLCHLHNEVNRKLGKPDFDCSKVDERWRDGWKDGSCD
T cell HTS: modulators of CD8 T cell-vesicle binding, primary screen, mouse 2C CD8+ T cells, flow cytometry; response (vesicle binding), % at 7 µM; 330,000 tested, 0.068% active; AID 2052, 2009; 2C CD8+ T cell-vesicle binding; hits give low values;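 active = response, share of CD8 T cells binding vesicles, and their 90th percentile fluorescence all below set limits, cut at about 80% in these data, passing the limit was not always enough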;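 note: values below 100% mean blocked vesicle binding to the CD8+ T cells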
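Incubation: binding step 1.5 h, 37 °C, antibody labelling 20 min, ice; system: murine 2C transgenic CD8+ T lymphocytes; technique: cytometric PE anti-B7-1 and Alexa647 anti-CD8 signals after 1% paraformaldehyde fixation; also added: QL9-charged Drosophila Ld/ICAM-1/B7-1 vesicles; control set: naked versus QL9-loaded vesicles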
N-glyco inh: increase of ERlucT glycosylation luciferase signal, primary screen, N-linked glycosylation inhibitor project, D54 ERlucT cells, luminescence, set 2. AID 588692, 2011. reporter increase, % at 12.5 µM. 360,000 tested, 0.23% active. D54 ERlucT glycosylation luciferase reporter, 24 h; percent of 100 nM tunicamycin response;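 active = mean luciferase reporter signal, scaled so untreated is 0 and the glycosylation-blocking control 100, at or above a set limit in every replicate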;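 note: luciferase carries N-glycosylation sites so blocking glycosylation raises the light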
Large screens that a line does not name were inactive. Only a selection was taken, and hits are over-represented in it overall.

Cc1csc(NC(=O)CSc2nc3[nH]c(=O)cc(O)c3s2)n1	none (no result: ALR inh, T cell HTS)
CCOc1ccc(N2CC(C(=O)NC3CCSC3=O)CC2=O)cc1 (stereo not drawn)	none (no result: ALR inh)
COc1cccc(CN2CCN(Cc3ccco3)CC2)c1	none
O=C(O)c1cc(O)ccc1-c1ccc(O)cc1	ALR inh 98
O=C(CC1OC(=O)c2ccccc21)Nc1ccccc1N1CCOCC1 (stereo not drawn)	none
O=C(CSc1nc2ccccc2c(=O)n1CCCN1CCOCC1)NC12CC3CC(CC(C3)C1)C2	none (no result: ALR inh)
COc1ccc(-c2ccc(CO)o2)cc1N	ALR inh 99
Cc1ccc(-n2[nH]c(C)c(/C=N/NC(=O)c3ccc(O)cc3O)c2=O)cc1	ALR inh 93.6
O=C(CSc1nc2cc(Cl)ccc2o1)NC1CC1	none
Cn1c(CNC(=O)CCNC(=O)c2ccccc2)cc(=O)n(C)c1=O	none
O=C(Cn1cccn1)N1CCCC(N2CCN(Cc3ccc4c(c3)OCO4)CC2)C1 (stereo not drawn)	none
O=C(CN1C(=O)CCC1=O)Nc1nc(-c2nc3ccccc3s2)cs1	ALR inh 95
COc1ccc(C(=O)Nc2ccc(N3CCCC3)cc2)cc1OC	ALR inh 99
Cc1ccccc1-c1nc(CS(=O)CC(=O)NC2CCCCC2)c(C)o1 (stereo not drawn)	ALR inh 98.8
Cc1oc(-c2ccc(Cl)cc2)nc1CS(=O)CC(=O)NC1CCCC1 (stereo not drawn)	ALR inh 99.0
COc1ccc(/C=C2/SC(=S)N(CC(=O)O)C2=O)cc1OCc1ccc(Cl)cc1	ALR inh 87.6
CN(C)C(=O)c1cccc(-c2cccc(-c3nc(C(=O)NCc4ccccc4)cc4c3[C@@H](CCO)N(S(=O)C(C)(C)C)C4)c2)c1 (stereo partly drawn)	none (no result: ALR inh, T cell HTS)
COc1cccc(C(C2=C(O)CC(C)(C)CC2=O)C2C(=O)CC(C)(C)CC2=O)c1 (stereo not drawn)	ALR inh 98
COc1ccc(C(CNC(=O)C(C)Oc2ccc(Br)cc2)N2CCCCC2)cc1 (stereo not drawn)	none
O=C(c1ccc2c(c1)OCO2)N1CCN(c2ccc(Cl)cc2)CC1	none
O=C(NCCc1ccccc1)c1nc2c(nnn2Cc2ccccc2Cl)c(=O)[nH]1	none
O=C(NNC(=S)NC(=O)c1cccs1)c1ccc(O)cc1	none
COc1ccc(CCNC(=O)COC(=O)C2COc3ccccc3O2)cc1 (stereo not drawn)	none
CCCCCCn1c(N2CCN(c3ccccc3)CC2)nc2c1c(=O)n(C)c(=O)n2C	none
COC(=O)c1ccn(CC(=O)NC2CCCCC2)n1	ALR inh 94
CC(=O)Nc1ccc(SC[C@H](Cc2ccccc2)N2CC[C@@H](C(C)(C)C)CCC2=O)cc1	ALR inh 99
Cc1ccccc1-c1noc(CCC(=O)NC2CCCCC2)n1	none (no result: ALR inh)
Cc1ccccc1-c1nc(CN2CCC(C(=O)NCC3CCCO3)CC2)c(C)o1 (stereo not drawn)	none
O=C(O)CN1C(=O)/C(=C\c2cc(Br)ccc2OCc2ccc(F)cc2)SC1=S	none
Nc1nc(N2CCN(c3cccc(Cl)c3)CC2)n[nH]1	ALR inh 99.2
COc1ccc(S(=O)(=O)N2CCN=C2SCc2cccnc2)cc1	ALR inh 99
CCOC(=O)c1c(S(=O)(=O)Nc2ccc(F)cc2C)c(C)n(C)c1C	none
CCCCCCN1C[C@H](O)[C@@H](n2cc(C3CC3)nn2)C[C@@H]1c1ccc(OC)cc1	none (no result: ALR inh, T cell HTS)
CNC(=O)C(=O)Nc1cc2c3c(c1)C(C)C(=O)N3CCC2 (stereo not drawn)	none
C=C(c1ccc(O)cc1)c1ccc(O)cc1	ALR inh 98
Cc1cc(CSc2nc(C)cc(=O)[nH]2)c2ncccc2c1	none (no result: ALR inh)
COc1ccccc1NCCC(=O)OCC(=O)Nc1ccccc1Cl	none (no result: ALR inh)
O=C(CCc1nnc(Cc2c[nH]c3ccccc23)o1)NCCC1CCCCO1 (stereo not drawn)	none (no result: ALR inh, T cell HTS)
COc1cccc(CNC(=O)Cc2ccc(NC(=O)C3=C(C)OCCS3)cc2)c1	none
O=C(O)CC/C(=N/NC(=O)c1ccc(-c2ccccc2)cc1)c1ccccc1	none
CC(=O)N1CC(C(=O)Nc2ccc3c(c2)OCO3)Oc2ccccc21 (stereo not drawn)	none
O=C(NCC1CCCO1)c1cncc(Br)c1 (stereo not drawn)	none
CCC(C)c1c(O)nc(SCC(=O)N2CCCCC2)[nH]c1=O (stereo not drawn)	none
CCc1c(O)nc(SCC(=O)Nc2nc3ccccc3s2)n(-c2ccccc2)c1=O	ALR inh 96
Cc1ccc2cc3cc(C(=O)NCCCN4CCCC4=O)oc3nc2c1	ALR inh 78
O=C(CN1CCOc2ccccc21)NCc1cccs1	ALR inh 99.1
O=C(Cc1ccccc1)N1CCC2(CC1)NCCc1[nH]cnc12	none
Cc1oc(-c2ccc(Cl)cc2)nc1CS(=O)CC(=O)NC1CCCCCC1 (stereo not drawn)	none
Cc1ccc(Cl)cc1NC(=S)N(Cc1ccccc1)Cc1cccnc1	none
Cn1c(CNS(=O)(=O)c2ccc(Br)cc2)n[nH]c1=S	ALR inh 90.8
COc1c[nH]n(-c2ccccc2)c(=O)c1=O	none
O=C(NCc1ccco1)C1CCN(S(=O)(=O)c2cccc3cccnc23)CC1	none
O=C(Nc1cccc2cccnc12)c1csc([C@@H]2O[C@H](CO)[C@H](O)[C@H](O)[C@H]2O)n1	none (no result: ALR inh, T cell HTS)
CCN(CCCNC(=O)C1CCN(S(=O)(=O)N2CCC3(CC2)OCCO3)CC1)c1ccccc1	ALR inh 98.8
Cc1nnc(SCC(=O)Nc2ccc(N3CCOCC3)cc2)n1-c1ccccc1	none (no result: ALR inh)
C/C(=N\NC(=O)c1nnn(-c2nonc2N)c1-c1ccccc1)c1ccco1	none
Nc1nc(C2CC2)c(Sc2sc(N)nc2C2CC2)s1	ALR inh 99
O=C(Nc1ccc2c(c1)nc1n2CCSC1)c1ccco1	ALR inh 99
CCOC(=O)c1cnc2c(F)ccc(F)c2c1Sc1ccccc1	none (no result: ALR inh)
Nc1c(-c2ccccc2)cnn1-c1cccc([N+](=O)[O-])c1	ALR inh 87.9
Cc1ccc2[nH]c3c(N4CCN(Cc5ccccc5)CC4)ncnc3c2c1	none
CCN(CC)c1ccc(NC(=O)CCc2nnc3ccc(N4CCCC4)nn23)c(C)c1	none
O=C(N/N=C/c1coc2ccccc2c1=O)c1cc(Br)c(O)c(Br)c1	ALR inh 97.8
CCC(C(=O)Nc1ccc([N+](=O)[O-])cn1)c1ccccc1 (stereo not drawn)	none (no result: ALR inh)
CCOC(=O)N/N=C/c1ccc(F)cc1	none
CCc1ccc(CNC(=O)c2ccc(OC3CCN(C(=O)COC)CC3)cc2)nc1	none
O=C(Nc1ccc(S(=O)(=O)Nc2ncccn2)cc1)c1ccc(S(=O)(=O)N2CCCC2)cc1	ALR inh 96
Cc1cc(C(=O)Nc2ccc(S(=O)(=O)Nc3onc(C)c3C)cc2)cs1	ALR inh 97
COc1cc(/C=N/NC(=O)C(=O)N2CCCC2)ccc1O	none (no result: ALR inh)
Cn1ncc(Br)c1NC(=O)c1cc(Cl)cc(Cl)c1	none (no result: ALR inh)
O=C(NCN1CCN(c2ccccc2)CC1)c1cnccn1	ALR inh 98
Nc1cc(=O)[nH]n1C1CCN(c2ccccc2)CC1	ALR inh 93.7
COc1cc(C2Nc3cc(C)c(C)cc3NC3=C2C(=O)CC(C)(C)C3)ccc1OC(C)=O (stereo not drawn)	ALR inh 80
COc1ccccc1N1CCN(/N=C/C=C/c2ccccc2[N+](=O)[O-])CC1	none
CCCCNC(=O)c1ccc2c(=O)n(CCCOCC)c(=S)[nH]c2c1	none
CN1CCN(Cc2nc3ccccc3c(=O)n2Cc2nc(-c3cccc([N+](=O)[O-])c3)cs2)CC1	none (no result: ALR inh, T cell HTS)
